Broadly, the IC50 is the concentration at which inhibition is half-maximal. One may read the efflux ratio as the permeability from basolateral to apical divided by that in the opposite direction, in the common usage. By DC50 is commonly meant the concentration giving 50% degradation. A word on the Papp B→A: it is the apparent permeability from the basolateral to the apical side of a cell layer.

The text below walks through data of PMC6600871 (Nature chemical biology, 2019).

SMILES strings stand for the structures. Bounds are passed on as bounds.

One series addresses SMARCA2^BD (Homo sapiens, UniProt P51531). It is filed as binding.
A short description of series [1]: Caco-2 permeability assay. It is filed as in vitro ADME. Particulars: human, Caco-2, pH 7.2.
For a further series, the target named is SMARCA2 (Homo sapiens, UniProt P51531). Description: Protein degradation assay. Particulars: MV-4-11 cells, 1 µM compound. It counts as cell-based.
For a further series, the target named is SMARCA4 (Homo sapiens, UniProt P51532). Description: Protein degradation assay. It is filed as cell-based. Conditions: MV-4-11 cells, 1 µM compound.
The next series concerns the target PBRM1 (Homo sapiens, UniProt Q86U86). Description: Protein degradation assay, PBRM1 in NCI-H1568 cells. It counts as cell-based. Particulars: read-out: DC50 PBRM1, 18 h. In a few lines:
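Cells seeded at 20000/well in 24-well plates and held overnight at 37 °C. Test compound added from DMSO stock (DMSO normalised), 18 h at 37 °C. Lysed 30 min on ice in 1% Triton, 350 mM KCl, 10 mM Tris pH 7.4, 10 mM DTT, benzonase, protease/phosphatase inhibitors. Target protein quantified by WES capillary electrophoresis, normalised to GAPDH. Two independent experiments.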

The subject of another series is MV-4-11 cells. Nature of the series: Proliferation assay. Particulars: read-out: anti-proliferative IC50, MV-4-11; cell viability after 7 days. It is filed as cell-based, human.
Series [2] concerns SK-MEL-5 cells. Description: Proliferation assay. It counts as cell-based. Conditions: Homo sapiens, SK-MEL-5, 168 h, read-out: anti-proliferative IC50, SK-MEL-5.
The test system of the next series is NCI-H1703 cells. Nature of the series: Proliferation assay. It counts as cell-based, human. Conditions: SMARCA2/4 null cell line, 7 days.
The subject of series [3] is panel of cancer cell lines. Nature of the series: Proliferation of a panel of cancer cell lines. It is filed as cell-based, human. Particulars: all cell lines tested.
The test system of series [4] is SK-MEL-5 cells. Nature of the series: Real-time apoptosis measurement. It is filed as cell-based, human. Particulars: SK-MEL-5, 0.3 µM, comparable to doxorubicin (1 µM).
Series [5] concerns proteome of MV-4-11 cells. Nature of the series: TMT labelling mass spectrometry proteomics in MV-4-11 cells. It is filed as cell-based, human. Particulars: 333 nM, 8 h.
Series [6] deals with VHL-ElonginC-ElonginB (VCB) complex. Description: Isothermal titration calorimetry. It counts as binding, human. Conditions: ITC, VCB ± SMARCA2^BD.

Sequence of SMARCA4 (P51532 whole entry): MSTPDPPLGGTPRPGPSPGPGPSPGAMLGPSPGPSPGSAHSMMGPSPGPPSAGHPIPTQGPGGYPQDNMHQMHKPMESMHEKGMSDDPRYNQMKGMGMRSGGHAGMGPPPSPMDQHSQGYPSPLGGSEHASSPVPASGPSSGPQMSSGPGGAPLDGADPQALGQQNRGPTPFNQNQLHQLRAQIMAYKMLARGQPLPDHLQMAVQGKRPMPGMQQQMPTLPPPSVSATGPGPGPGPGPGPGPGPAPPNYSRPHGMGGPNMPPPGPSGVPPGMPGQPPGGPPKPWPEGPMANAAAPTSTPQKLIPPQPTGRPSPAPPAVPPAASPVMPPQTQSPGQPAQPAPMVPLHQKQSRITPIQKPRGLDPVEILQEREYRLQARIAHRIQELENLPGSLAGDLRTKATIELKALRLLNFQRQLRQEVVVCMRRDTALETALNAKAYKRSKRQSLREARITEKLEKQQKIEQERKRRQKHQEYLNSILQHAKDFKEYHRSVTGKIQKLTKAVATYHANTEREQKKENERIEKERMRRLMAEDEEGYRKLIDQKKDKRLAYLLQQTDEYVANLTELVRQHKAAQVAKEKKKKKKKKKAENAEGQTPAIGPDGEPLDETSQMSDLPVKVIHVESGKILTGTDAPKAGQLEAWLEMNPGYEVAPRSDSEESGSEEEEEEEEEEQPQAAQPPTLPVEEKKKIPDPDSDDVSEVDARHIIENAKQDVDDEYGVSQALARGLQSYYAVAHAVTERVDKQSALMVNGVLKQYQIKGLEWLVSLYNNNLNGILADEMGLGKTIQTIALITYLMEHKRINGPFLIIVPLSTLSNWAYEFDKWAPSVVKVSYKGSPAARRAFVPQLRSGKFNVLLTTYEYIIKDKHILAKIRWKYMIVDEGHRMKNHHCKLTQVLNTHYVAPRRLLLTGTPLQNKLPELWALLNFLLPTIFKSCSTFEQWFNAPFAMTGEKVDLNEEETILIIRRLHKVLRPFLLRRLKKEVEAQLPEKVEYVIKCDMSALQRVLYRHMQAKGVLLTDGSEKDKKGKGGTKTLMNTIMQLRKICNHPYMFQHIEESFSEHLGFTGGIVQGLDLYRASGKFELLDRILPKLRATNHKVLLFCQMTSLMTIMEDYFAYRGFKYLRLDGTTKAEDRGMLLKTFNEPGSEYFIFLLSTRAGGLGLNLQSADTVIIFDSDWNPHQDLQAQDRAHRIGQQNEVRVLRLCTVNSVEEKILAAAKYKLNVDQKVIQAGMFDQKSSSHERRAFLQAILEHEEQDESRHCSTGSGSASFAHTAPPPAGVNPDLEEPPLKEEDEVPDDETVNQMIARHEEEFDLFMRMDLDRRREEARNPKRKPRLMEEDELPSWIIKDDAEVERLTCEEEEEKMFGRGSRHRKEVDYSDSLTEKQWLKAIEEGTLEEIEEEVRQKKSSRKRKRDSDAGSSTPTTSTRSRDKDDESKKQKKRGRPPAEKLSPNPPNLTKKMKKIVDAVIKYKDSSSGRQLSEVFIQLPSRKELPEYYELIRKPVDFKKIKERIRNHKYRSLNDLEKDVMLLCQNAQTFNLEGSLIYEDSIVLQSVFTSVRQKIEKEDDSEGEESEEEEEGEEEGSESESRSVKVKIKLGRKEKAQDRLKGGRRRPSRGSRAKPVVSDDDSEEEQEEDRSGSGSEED
Sequence of PBRM1 (Q86U86 whole entry): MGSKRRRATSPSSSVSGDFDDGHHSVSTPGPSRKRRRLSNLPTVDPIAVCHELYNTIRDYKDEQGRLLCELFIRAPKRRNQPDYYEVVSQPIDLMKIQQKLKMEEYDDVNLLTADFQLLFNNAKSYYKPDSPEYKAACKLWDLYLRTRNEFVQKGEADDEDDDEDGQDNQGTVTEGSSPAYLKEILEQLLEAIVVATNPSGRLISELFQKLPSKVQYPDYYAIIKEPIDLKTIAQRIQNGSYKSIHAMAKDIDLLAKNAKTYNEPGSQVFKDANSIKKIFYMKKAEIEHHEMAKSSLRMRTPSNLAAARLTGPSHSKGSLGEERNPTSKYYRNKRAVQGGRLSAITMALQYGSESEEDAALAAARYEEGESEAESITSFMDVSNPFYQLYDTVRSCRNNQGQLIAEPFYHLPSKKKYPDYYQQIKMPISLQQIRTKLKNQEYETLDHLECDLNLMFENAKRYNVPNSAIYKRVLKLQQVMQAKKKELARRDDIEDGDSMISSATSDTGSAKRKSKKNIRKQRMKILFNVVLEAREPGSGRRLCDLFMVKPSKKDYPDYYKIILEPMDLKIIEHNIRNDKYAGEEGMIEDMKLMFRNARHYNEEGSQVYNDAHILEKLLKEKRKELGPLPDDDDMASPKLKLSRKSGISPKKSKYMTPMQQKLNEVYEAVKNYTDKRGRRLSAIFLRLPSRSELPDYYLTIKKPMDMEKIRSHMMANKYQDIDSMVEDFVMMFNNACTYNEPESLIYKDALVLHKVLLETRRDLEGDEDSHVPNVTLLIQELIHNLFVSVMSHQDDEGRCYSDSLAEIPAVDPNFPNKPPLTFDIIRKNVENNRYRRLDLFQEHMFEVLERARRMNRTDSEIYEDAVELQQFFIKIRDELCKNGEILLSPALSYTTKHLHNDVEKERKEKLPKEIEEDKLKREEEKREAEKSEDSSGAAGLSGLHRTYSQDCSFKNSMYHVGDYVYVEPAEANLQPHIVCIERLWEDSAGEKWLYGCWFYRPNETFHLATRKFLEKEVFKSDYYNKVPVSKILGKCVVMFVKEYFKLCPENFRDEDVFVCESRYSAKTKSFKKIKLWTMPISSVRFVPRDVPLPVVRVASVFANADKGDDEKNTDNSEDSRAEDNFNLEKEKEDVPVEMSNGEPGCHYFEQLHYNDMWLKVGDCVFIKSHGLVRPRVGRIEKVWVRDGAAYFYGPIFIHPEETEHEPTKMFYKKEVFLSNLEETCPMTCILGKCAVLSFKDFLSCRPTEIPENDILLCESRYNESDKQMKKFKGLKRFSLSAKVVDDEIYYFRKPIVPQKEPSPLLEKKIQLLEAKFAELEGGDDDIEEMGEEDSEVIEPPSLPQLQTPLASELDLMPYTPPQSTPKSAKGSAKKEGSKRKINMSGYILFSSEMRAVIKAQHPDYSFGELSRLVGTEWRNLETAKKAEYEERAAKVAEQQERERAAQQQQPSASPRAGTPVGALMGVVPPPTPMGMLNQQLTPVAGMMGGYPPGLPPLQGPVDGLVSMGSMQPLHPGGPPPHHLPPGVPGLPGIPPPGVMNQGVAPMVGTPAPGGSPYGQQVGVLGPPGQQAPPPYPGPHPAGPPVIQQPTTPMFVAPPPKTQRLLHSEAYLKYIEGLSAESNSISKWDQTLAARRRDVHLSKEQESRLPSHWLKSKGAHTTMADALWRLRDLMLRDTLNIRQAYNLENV

Regarding `Cc1ncsc1-c1ccc(CNC(=O)[C@@H]2C[C@@H](O)CN2C(=O)[C@@H](NC(=O)C2(F)CC2)C(C)(C)C)c(OCCOc2ccc(CN3CCN(c4cc(-c5ccccc5O)nnc4N)CC3)cc2)c1` [ACBI1, (2S,4R)-N-(2-(2-(4-((4-(3-amino-6-(2-hydroxyphenyl)pyridazin-4-yl)piperazin-1-yl)methyl)phenoxy)ethoxy)-4-(4-methylthiazol-5-yl)benzyl)-1-((S)-2-(1-fluorocyclopropane-1-carboxamido)-3,3-dimethylbutanoyl)-4-hydroxypyrrolidine-2-carboxamide], the IC50 against SMARCA2^BD came to 0.77 µM; in the series on MV-4-11 cells, 0.029 µM; with SK-MEL-5 cells [2], 0.077 µM. Also, the efflux ratio in series [1] came out at 1.7. For the same compound, on SMARCA2, the “time to half maximal degradation of SMARCA2” value was less than 2 h. Further, the “time to half maximal degradation of SMARCA4” value on SMARCA4 is reported as less than 2 h. Besides, the DC50 at PBRM1 was 0.0156 µM. Besides, the “anti-proliferative effect in NCI-H1703” value with NCI-H1703 cells is “no anti-proliferative effects”. Also, the “anti-proliferative effect across cell lines tested” value in series [3] is on record as “potent anti-proliferative effects”. For the same compound, the “caspase activity / apoptosis” value with SK-MEL-5 cells [4] is reported as “increased caspase activity”. Besides, the “effect on cellular proteome” value in [5] is “significant knockdown of SMARCA2, SMARCA4 and PBRM1 with minimal down-regulation of other proteins across the proteome”.

In the case of `Cc1ncsc1-c1ccc(CNC(=O)[C@@H]2C[C@@H](O)CN2C(=O)[C@@H](NC(=O)C2(F)CC2)C(C)(C)C)c(OCCOCCOCCN2CCN(c3cc(-c4ccccc4O)nnc3N)CC2)c1` [PROTAC 1, (2S,4R)-N-(2-(2-(2-(2-(4-(3-amino-6-(2-hydroxyphenyl)pyridazin-4-yl)piperazin-1-yl)ethoxy)ethoxy)ethoxy)-4-(4-methylthiazol-5-yl)benzyl)-1-((S)-2-(1-fluorocyclopropane-1-carboxamido)-3,3-dimethylbutanoyl)-4-hydroxypyrrolidine-2-carboxamide], the “cooperativity α (binary KD/ternary KD)” value in series [6] stood at 4.8. Also, in series [1], the Papp B→A at 2 h was found to be 20.7 ×10⁻⁶ cm/s.

With `Cc1ncsc1-c1ccc(CNC(=O)[C@@H]2C[C@H](O)CN2C(=O)[C@@H](NC(=O)C2(F)CC2)C(C)(C)C)c(OCCOc2ccc(CN3CCN(c4cc(-c5ccccc5O)nnc4N)CC3)cc2)c1` [cis-ACBI1, (2S,4S)-N-(2-(2-(4-((4-(3-amino-6-(2-hydroxyphenyl)pyridazin-4-yl)piperazin-1-yl)methyl)phenoxy)ethoxy)-4-(4-methylthiazol-5-yl)benzyl)-1-((S)-2-(1-fluorocyclopropane-1-carboxamido)-3,3-dimethylbutanoyl)-4-hydroxypyrrolidine-2-carboxamide], the IC50 in the series on SK-MEL-5 cells [2] is greater than 10 µM. Moreover, the “anti-proliferative effect in NCI-H1703” value in the series on NCI-H1703 cells is reported as “no anti-proliferative effects”.
